Data as given in ChEMBL document CHEMBL1800027, “Imidazolopiperazines: hit to lead optimization of new antimalarial agents” (J Med Chem, 2011).
pIC50: −log10 of the molar value.

Legend:
[1] = tested on: Plasmodium berghei; test: Antimalarial activity against GFP-tagged Plasmodium berghei ANKA infected in NMRI mouse assessed as mouse survival at 30 mg/kg, po QD administered 24 hrs post infection for 3 days measured on day 30 post infection; assay type: functional
[2] = biological target: T1, Cytochrome P450 1A2 (Homo sapiens, UniProt P05177); test: Inhibition of CYP 1A2; assay type: ADME
T1 sequence (P05177 whole entry): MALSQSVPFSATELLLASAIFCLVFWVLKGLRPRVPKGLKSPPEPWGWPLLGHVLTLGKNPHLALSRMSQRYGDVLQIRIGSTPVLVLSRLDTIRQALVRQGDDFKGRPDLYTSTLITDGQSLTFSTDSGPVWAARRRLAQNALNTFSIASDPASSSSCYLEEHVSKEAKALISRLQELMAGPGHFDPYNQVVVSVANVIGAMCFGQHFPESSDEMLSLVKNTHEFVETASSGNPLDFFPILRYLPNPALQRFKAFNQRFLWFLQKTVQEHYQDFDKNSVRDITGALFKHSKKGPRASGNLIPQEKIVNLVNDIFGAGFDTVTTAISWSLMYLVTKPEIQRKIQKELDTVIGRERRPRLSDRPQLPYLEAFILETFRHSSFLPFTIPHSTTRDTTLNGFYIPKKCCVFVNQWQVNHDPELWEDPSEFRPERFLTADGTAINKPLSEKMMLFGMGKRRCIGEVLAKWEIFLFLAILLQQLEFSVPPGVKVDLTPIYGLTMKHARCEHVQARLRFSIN

[3] = Oral bioavailability in male BALB/c mouse at 20 mg/kg by LC/MS/MS analysis; assay type: ADME, organism-based; conditions: in vivo
Method in brief: (§1)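 Male Balb/c mice, n = 3 per group, given 20 mg/kg orally at 8 mL/kg. Vehicle 2.5 mg/mL in 75% PEG300/25% DSW, filtered. Six serial retro-orbital blood samples up to 24 h, heparinized plasma. Plasma extracted with acetonitrile/methanol (3:1) plus internal standard; LC/MS/MS quantitation by positive ESI MRM. Noncompartmental analysis; values normalized to 30 mg/kg. F = (AUCpo·dose iv)/(AUCiv·dose po).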

[4] = Cytotoxicity against mouse BAF3 cells; assay type: cell-based; conditions: read-out: TC50 (the source's name)
[5] = Cytotoxicity against Cricetulus griseus CHO cells; assay type: cell-based; conditions: chinese hamster, read-out: TC50 (the source's name)
[6] = tested on: Mus musculus; test: Cmax in male BALB/c mouse at 20 mg/kg, po by LC/MS/MS analysis; assay type: ADME, organism-based; set-up: dose 20 mg/kg, route oral; conditions: in vivo; method in brief: as §1
[7] = tested on: Plasmodium berghei; test: Antimalarial activity against GFP-tagged Plasmodium berghei ANKA infected in NMRI mouse assessed as mouse survival at 30 mg/kg, po administered as single dose 24 hrs post infection measured 72 hrs post infection
[8] = Cytotoxicity against human HeLa cells; assay type: cell-based; conditions: read-out: TC50 (the source's name)
[9] = Cytotoxicity against human HuH7 cells; assay type: cell-based; conditions: Huh-7 cells, read-out: TC50 (the source's name)
[10] = biological target: Cytochrome P450 2D6 (Homo sapiens, UniProt P10635); test: Inhibition of CYP 2D6; assay type: ADME
Sequence of Cytochrome P450 2D6 (P10635 whole entry): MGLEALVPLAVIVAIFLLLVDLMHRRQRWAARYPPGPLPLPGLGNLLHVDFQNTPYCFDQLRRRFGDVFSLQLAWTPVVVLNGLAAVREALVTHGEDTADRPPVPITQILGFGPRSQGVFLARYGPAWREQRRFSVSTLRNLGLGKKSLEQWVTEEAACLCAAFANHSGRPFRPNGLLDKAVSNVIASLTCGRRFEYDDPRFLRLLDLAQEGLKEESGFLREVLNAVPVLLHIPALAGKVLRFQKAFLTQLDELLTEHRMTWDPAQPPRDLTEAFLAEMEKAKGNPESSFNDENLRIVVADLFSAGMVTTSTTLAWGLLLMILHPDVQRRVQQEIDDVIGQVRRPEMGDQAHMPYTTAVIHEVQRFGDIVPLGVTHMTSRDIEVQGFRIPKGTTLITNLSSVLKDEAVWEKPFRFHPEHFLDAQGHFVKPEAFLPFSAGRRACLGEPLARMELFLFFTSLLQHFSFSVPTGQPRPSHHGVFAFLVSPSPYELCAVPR

[11] = tested on: Plasmodium berghei; test: Antimalarial activity against GFP-tagged Plasmodium berghei ANKA infected in NMRI mouse assessed as reduction in parasitemia at 30 mg/kg, po QD administered 24 hrs post infection for 3 days measured on day 4 post infection; assay type: functional; set-up: scale not given: the % may be the effect or the level left
[12] = tested on: Rattus norvegicus; test: Toxicity in rat assessed as adverse effect at 500 mg/kg; assay type: organism-based; set-up: dose 500 mg/kg; conditions: in vivo
[13] = biological target: Cytochrome P450 3A4 (Homo sapiens, UniProt P08684); test: Inhibition of CYP 3A4; assay type: ADME
Sequence of Cytochrome P450 3A4 (P08684 whole entry): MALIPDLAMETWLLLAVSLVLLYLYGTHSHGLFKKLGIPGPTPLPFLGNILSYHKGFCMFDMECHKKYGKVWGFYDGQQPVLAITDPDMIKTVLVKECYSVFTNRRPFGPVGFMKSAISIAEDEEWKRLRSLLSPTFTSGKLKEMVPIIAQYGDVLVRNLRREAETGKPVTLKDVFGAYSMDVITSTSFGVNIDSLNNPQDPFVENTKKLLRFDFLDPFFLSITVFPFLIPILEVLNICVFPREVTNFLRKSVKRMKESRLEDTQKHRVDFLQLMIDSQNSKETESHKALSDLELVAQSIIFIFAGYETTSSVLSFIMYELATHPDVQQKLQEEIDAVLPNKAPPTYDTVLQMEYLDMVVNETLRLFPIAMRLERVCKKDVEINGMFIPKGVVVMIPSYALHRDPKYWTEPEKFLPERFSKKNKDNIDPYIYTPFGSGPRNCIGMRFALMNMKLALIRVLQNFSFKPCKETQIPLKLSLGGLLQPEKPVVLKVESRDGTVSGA

[14] = biological target: Cytochrome P450 2C9 (Homo sapiens, UniProt P11712); test: Inhibition of CYP 2C9; assay type: ADME
Sequence of Cytochrome P450 2C9 (P11712 whole entry): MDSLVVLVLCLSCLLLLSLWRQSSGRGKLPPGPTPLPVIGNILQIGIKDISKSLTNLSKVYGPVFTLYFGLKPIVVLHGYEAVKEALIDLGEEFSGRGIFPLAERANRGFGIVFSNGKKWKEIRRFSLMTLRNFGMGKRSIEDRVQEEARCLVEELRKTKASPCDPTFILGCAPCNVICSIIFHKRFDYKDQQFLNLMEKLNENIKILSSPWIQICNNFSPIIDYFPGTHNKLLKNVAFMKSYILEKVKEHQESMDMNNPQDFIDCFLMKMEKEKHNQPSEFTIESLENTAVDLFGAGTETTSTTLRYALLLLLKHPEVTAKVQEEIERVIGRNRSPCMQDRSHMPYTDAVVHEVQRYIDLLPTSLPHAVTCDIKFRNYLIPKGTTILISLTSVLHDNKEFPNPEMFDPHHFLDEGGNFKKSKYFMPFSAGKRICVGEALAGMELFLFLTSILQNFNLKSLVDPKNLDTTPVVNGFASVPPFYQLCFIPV

[15] = Volume of distribution in male BALB/c mouse at 5 mg/kg, iv by LC/MS/MS analysis; assay type: ADME, organism-based; set-up: dose 5 mg/kg, route intravenous; conditions: in vivo
Method in brief: (§2)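 Male Balb/c mice, n = 3 per group, dosed iv via lateral tail vein at 5 mg/kg and 2 mL/kg. Vehicle 2.5 mg/mL in 75% PEG300/25% DSW, filtered. Six serial retro-orbital blood samples up to 24 h, heparinized plasma. Plasma extracted with acetonitrile/methanol (3:1) plus internal standard for LC/MS/MS (positive ESI, MRM). Noncompartmental analysis.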

[16] = tested on: Mus musculus; test: AUC (0 to infinity) in male BALB/c mouse at 20 mg/kg, po by LC/MS/MS analysis; assay type: ADME, organism-based, Plasma; set-up: time infinity, dose 20 mg/kg, route oral; conditions: in vivo; method in brief: as §1
[17] = Cytotoxicity against human Hep2 cells; assay type: cell-based; conditions: HEp-2 cells, read-out: TC50 (the source's name)
[18] = Cytotoxicity against human 293T cells; assay type: cell-based; conditions: HEK-293T cells, read-out: TC50 (the source's name)
[19] = biological target: Cytochrome P450 2C19 (Homo sapiens, UniProt P33261); test: Inhibition of CYP 2C19; assay type: ADME
Sequence of Cytochrome P450 2C19 (P33261 whole entry): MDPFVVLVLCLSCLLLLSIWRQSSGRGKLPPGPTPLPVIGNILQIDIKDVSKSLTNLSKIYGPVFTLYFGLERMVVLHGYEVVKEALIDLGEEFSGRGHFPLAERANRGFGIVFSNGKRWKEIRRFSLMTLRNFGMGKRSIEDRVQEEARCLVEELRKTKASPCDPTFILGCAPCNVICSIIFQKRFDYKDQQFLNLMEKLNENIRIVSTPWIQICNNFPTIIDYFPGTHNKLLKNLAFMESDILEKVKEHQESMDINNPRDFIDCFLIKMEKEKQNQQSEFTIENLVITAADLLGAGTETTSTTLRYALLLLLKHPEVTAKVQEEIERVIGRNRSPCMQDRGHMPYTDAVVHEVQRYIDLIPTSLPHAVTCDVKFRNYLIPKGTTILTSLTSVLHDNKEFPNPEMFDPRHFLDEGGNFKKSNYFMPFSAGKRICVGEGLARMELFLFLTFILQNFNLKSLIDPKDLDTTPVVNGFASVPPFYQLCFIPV

[20] = pampa
[21] = Half-life in male BALB/c mouse at 5 mg/kg, iv by LC/MS/MS analysis; assay type: ADME, organism-based; set-up: dose 5 mg/kg, route intravenous; conditions: in vivo; method in brief: as §2
[22] = in vitro; conditions: human, Caco-2
[23] = Clearance in male BALB/c mouse at 5 mg/kg, iv by LC/MS/MS analysis; assay type: ADME, organism-based; set-up: dose 5 mg/kg, route intravenous; conditions: in vivo; method in brief: as §2
[24] = AUC (0 to infinity) in male BALB/c mouse at 5 mg/kg, iv by LC/MS/MS analysis; assay type: ADME, organism-based; set-up: time infinity, dose 5 mg/kg, route intravenous; conditions: plasma; method in brief: as §2
[25] = Tmax in male BALB/c mouse at 20 mg/kg, po by LC/MS/MS analysis; assay type: ADME, organism-based; set-up: dose 20 mg/kg, route oral; conditions: in vivo; method in brief: as §1
[26] = tested on: Plasmodium falciparum; test: Antimalarial activity against Plasmodium falciparum 3D7 infected in human erythrocytes assessed as decrease in parasitemia after 72 hrs; assay type: functional, organism-based; conditions: 3D7, 72 h
[27] = in vitro; conditions: human, Caco-2; remark: listed apart in the source
[28] = Half life in male BALB/c mouse at 20 mg/kg, po by LC/MS/MS analysis; assay type: ADME, organism-based; set-up: dose 20 mg/kg, route oral; conditions: in vivo; method in brief: as §1
[29] = tested on: Plasmodium falciparum; test: Antimalarial activity against Plasmodium falciparum W2 infected in human erythrocytes assessed as decrease in parasitemia after 72 hrs; assay type: functional, organism-based; conditions: W2, 72 h
[30] = in vivo; conditions: female, CD1, mouse, iv, 5 mg/kg
[31] = in vitro; conditions: mouse, microsomes
[32] = in vivo; conditions: female, CD1, mouse, po, 30 mg/kg
[33] = tested on: Plasmodium berghei; test: Antimalarial activity against GFP-tagged Plasmodium berghei ANKA infected in NMRI mouse assessed as reduction in parasitemia at 30 mg/kg, po administered as single dose 24 hrs post infection measured 72 hrs post infection; assay type: functional; set-up: scale not given: the % may be the effect or the level left
[34] = tested on: Plasmodium berghei; test: Antimalarial activity against GFP-tagged Plasmodium berghei ANKA infected in NMRI mouse assessed as mouse survival at 100 mg/kg, po administered as single dose 24 hrs post infection measured on day 30 post infection
[35] = tested on: Mus musculus; test: Oral bioavailability in female CD1 mouse at 30 mg/kg by LC/MS/MS analysis; conditions: mouse, in vivo
[36] = in vitro; conditions: rat, microsomes
[37] = Cmax in female CD1 mouse at 30 mg/kg, po by LC/MS/MS analysis; conditions: in vivo
[38] = Tmax in female CD1 mouse at 30 mg/kg, po by LC/MS/MS analysis; conditions: in vivo
[39] = in vivo; conditions: female, CD1, mouse, iv, 5 mg/kg; remark: listed apart in the source
[40] = biological target: Voltage-gated inwardly rectifying potassium channel KCNH2 (Homo sapiens, UniProt Q12809)
Sequence of Voltage-gated inwardly rectifying potassium channel KCNH2 (Q12809 whole entry): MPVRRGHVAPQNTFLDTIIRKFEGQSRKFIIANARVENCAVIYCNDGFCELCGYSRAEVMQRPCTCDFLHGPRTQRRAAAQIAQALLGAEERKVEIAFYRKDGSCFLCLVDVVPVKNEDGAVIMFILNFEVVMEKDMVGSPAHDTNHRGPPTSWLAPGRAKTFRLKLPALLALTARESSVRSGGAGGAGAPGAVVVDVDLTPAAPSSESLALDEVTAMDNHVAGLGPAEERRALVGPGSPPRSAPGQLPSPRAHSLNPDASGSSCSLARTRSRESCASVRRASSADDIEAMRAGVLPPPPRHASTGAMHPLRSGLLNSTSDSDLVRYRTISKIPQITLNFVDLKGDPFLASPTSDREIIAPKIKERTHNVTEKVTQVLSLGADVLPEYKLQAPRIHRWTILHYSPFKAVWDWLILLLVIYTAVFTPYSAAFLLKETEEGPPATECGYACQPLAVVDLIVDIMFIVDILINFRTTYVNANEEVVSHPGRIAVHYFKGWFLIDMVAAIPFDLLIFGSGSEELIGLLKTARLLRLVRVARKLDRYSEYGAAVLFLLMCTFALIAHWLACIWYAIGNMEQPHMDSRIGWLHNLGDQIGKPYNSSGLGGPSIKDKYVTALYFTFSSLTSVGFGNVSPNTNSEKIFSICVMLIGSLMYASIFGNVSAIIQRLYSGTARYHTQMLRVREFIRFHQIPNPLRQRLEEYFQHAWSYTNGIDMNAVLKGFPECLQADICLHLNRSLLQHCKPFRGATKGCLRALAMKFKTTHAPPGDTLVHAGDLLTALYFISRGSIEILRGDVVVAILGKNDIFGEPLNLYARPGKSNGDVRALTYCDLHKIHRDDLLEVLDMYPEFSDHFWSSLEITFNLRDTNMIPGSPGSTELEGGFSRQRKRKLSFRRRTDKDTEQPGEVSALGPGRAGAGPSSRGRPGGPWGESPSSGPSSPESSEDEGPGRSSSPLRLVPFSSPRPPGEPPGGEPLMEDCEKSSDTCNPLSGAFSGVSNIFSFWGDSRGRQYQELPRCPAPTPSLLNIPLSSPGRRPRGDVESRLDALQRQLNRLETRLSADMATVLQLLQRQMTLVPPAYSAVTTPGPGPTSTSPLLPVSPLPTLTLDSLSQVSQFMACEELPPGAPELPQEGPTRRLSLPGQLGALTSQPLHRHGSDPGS

[41] = in vitro; conditions: human, microsomes
[42] = in vivo; conditions: female, CD1, mouse, iv, 5 mg/kg; remark: listed apart in the source
[43] = in vivo; conditions: female, CD1, mouse, plasma, iv, 5 mg/kg
[44] = in vivo; conditions: female, CD1, mouse, plasma, po, 30 mg/kg

`CC(C)(N)C(=O)N1CCn2c(nc(-c3ccc(F)cc3)c2Nc2ccc(F)cc2)C1` showed a Survival [1] of 14 days, a pIC50 [2] of under 5.05 and a bioavailability [3] of 87%. For the same molecule, the CC50 [4] was over 12 µM, the CC50 [5] was over 12 µM and the Cmax [6] was 1800 nM. It also gave a Survival [7] of 7.7 days, a CC50 [8] of over 12 µM and a CC50 [9] of over 12 µM. The pIC50 [10] was under 5.05, the Activity [11] was 99.6% and the Activity [12] was “Non-toxic”. The pIC50 [13] was under 5.05, the pIC50 [14] was under 5.05 and the Vd [15] was 23.7 L/kg. The AUC [16] was 17.894 µM·h, the CC50 [17] was over 12 µM and the CC50 [18] was over 12 µM. The pIC50 [19] was under 5.05, the permeability [20] was 81% and the half-life [21] was 6.2 h. For the same molecule, the Papp A→B [22] was 3.05 ×10⁻⁶ cm/s, the clearance [23] was 60 mL/min/kg and the AUC(0-inf) [24] was 3.44 µM·h. For the same molecule, the Tmax [25] was 1.67 h, the pIC50 [26] was 7.70 and the Papp B→A [27] was 8.38 ×10⁻⁶ cm/s. For the same molecule, the half-life [28] was 9 h and the pIC50 [29] was 7.60.

With `CC(C)(N)C(=O)N1CCn2c(nc(-c3ccc(F)cc3)c2Nc2ccc(Cl)cc2)C1` the clearance [30] was 65.2 mL/min/kg, the hepatic extraction ratio [31] was 0.17 and the half-life [32] was 37.6 h. For the same molecule, the Survival [7] was 6 days, the Activity [11] was 99.5% and the Activity [33] was 98%. It also gave a Survival [34] of 13 days, an F [35] of 158% and a hepatic extraction ratio [36] of 0.43. It also gave a Cmax [37] of 749 nM, a Tmax [38] of 1 h and a Vd [39] of 40.5 L/kg. For the same molecule, the permeability [20] was 89%, the pIC50 [40] was 5.64 and the Papp A→B [22] was 1.46 ×10⁻⁶ cm/s. It also gave a hepatic extraction ratio [41] of 0.54, a half-life [42] of 8.7 h and an AUC(0-inf) [43] of 2.98 µM·h. The pIC50 [26] was 7.52, the Papp B→A [27] was 1.86 ×10⁻⁶ cm/s and the AUC(0-inf) [44] was 28.3 µM·h. It also gave a pIC50 [29] of 7.62.
